Values after ≈ are worked out from the molar mass of the structure shown.
Legend:
[1] = Solubility of the compound in alphaMEM containing 5% FCS and 1% DMSO by HPLC analysis; assay type: physicochemical
Summary of the method: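 Saturated drug solutions were incubated at 37 °C in αMEM with 5% FCS and 1% DMSO. Dissolved drug was quantified by HPLC.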

HCT-116 [2] = assay: Hypoxic cytotoxicity ratio of IC50 for human HCT116 cells under oxic condition to IC50 for human HCT116 cells under anoxic condition
Summary of the method: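 HCT116 cells, 700 per well and attached 2 h, got a 4 h exposure to 3-fold serial dilutions (<1% DMSO) under air or in a Pd-catalyst anaerobic chamber with pre-equilibrated medium. Cells were washed, regrown 5 days, and stained with sulforhodamine B to give IC50. HCR = oxic IC50 / anoxic IC50.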

HCT-116 [3] = assay: (§1) Hypoxia radiosensitization activity in human HCT116 cells assessed as sensitizer enhancement ratio by measuring ratio of radiation dose for 1% survival in absence to presence of compound at 0.03 mM preincubated for 1 hr followed by irradiation measured after 10 days by methylene blue staining-based cell counting method; assay type: functional
HCT-116 [4] = assay: Cytotoxicity against human HCT116 cells incubated for 4 hrs under aerobic condition measured after 5 days by sulforhodamine B assay; assay type: cell-based
Summary of the method: (§2)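 STR-authenticated, mycoplasma-free HCT116 cells in αMEM + 5% FCS were seeded at 700 cells/well and allowed 2 h to attach. Drug was added from DMSO stocks (<1% DMSO) in serial 3-fold dilutions for 4 h, oxic or anoxic (Pd-catalyst anaerobic chamber, medium pre-equilibrated ≥3 days). After washing, cells regrew for 5 days before SRB staining and IC50 determination.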

HCT-116 [5] = assay: (§3) Hypoxia radiosensitization activity in human HCT116 cells assessed as survival ratio by measuring ratio of cell survival with 15 Gy radiation in absence to presence of compound at anoxic IC50 preincubated for 1 hr followed by 15 Gy irradiation measured after 10 days by methylene blue staining-based cell counting method; assay type: functional
Summary of the method: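 Anoxic HCT116 cells were seeded at 10^5/well and treated at the anoxic IC50 concentration for 1 h at room temperature. They were irradiated with 15 Gy (60Co, ~2 Gy/min) in a sealed steel box, then plated clonogenically. Colonies of >50 cells were counted […]. SR15 = survival with radiation / survival with drug + radiation.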

HCT-116 [6] = assay: Cytotoxicity against human HCT116 cells incubated for 4 hrs under anaerobic condition measured after 5 days by sulforhodamine B assay; assay type: functional, cell-based; summary of the method: as §2
HCT-116 [7] = assay: as §3, with “with” for “with 15 Gy”, “0.03 mM” for “anoxic IC50”, “6 to 29” for “15”; assay type: functional
HCT-116 [8] = assay: as §1, with “method relative to misonidazole” for “method”; assay type: functional
HCT-116 [9] = assay: Cytotoxicity against human HCT116 cells at anoxic IC50 incubated for 1 hr at 21 degC by sulforhodamine B assay; assay type: cell-based; settings: hct-116, 1 h
HCT-116 [10] = assay: as §3, with “with” for “with 15 Gy”, “0.03 mM” for “anoxic IC50”, “6 to 29” for “15”, “method relative to misonidazole” for “method”; assay type: functional
HCT-116 [11] = assay: (§4) In vivo hypoxia radiosensitization activity in human HCT116 cells xenografted in NIH-III mouse assessed as survival ratio by measuring ratio of cell survival with 12.5 Gy radiation in absence to presence of compound at 0.6 mmol/kg, iv pretreated as single dose for 10 mins followed by irradiation measured after 18 hrs by excision assay; assay type: functional
[12] = Tmax in plasma of NIH-III mouse xenografted with human HCT116 cells at 0.60 mmol/kg, iv administered as single dose by HPLC analysis; assay type: ADME, organism-based; settings: 0.6 mmol/kg
Summary of the method: (§5)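 Female NIH-III mice bearing subcutaneous HCT116 tumors (10^6 cells; ~300 mm3) got a single i.v. dose at the MAD or 75% of the MTD. Vehicle was saline with 1% DMSO, or saline with 2 equivalents of NaHCO3 for the phosphates. Plasma and tumor were sampled at multiple times by cardiac puncture and excision, drug was measured by HPLC, and Tmax came from noncompartmental analysis.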

Plasma [13] = assay: Cmax in plasma of NIH-III mouse xenografted with human HCT116 cells at 0.60 mmol/kg, iv administered as single dose by HPLC analysis; assay type: ADME, organism-based; set-up: dose 0.6 mmol/kg, route intravenous; settings: in vivo
Summary of the method: (§6)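 Female NIH-III mice bearing subcutaneous HCT116 xenografts (10^6 cells inoculated). At ca. 300 mm3 tumor size, a single i.v. dose was given at the MAD or 75% of the MTD. Vehicle was 0.9% saline with 1% DMSO, or saline with 2 molar equivalents NaHCO3 for phosphate prodrugs. Plasma and tumor were sampled at multiple times by cardiac puncture and excision, assayed by HPLC, and analysed noncompartmentally.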

HCT-116 [14] = assay: as §3, with “with” for “with 15 Gy”, “0.11 mM” for “anoxic IC50”, “6 to 29” for “15”; assay type: functional
HCT-116 [15] = assay: Cytotoxicity against human HCT116 cells at anoxic IC50 incubated for 1 hr at 21 degC by clonogenic survival assay; settings: hct-116, 1 h
HCT-116 [16] = assay: as §3, with “with” for “with 15 Gy”, “0.11 mM” for “anoxic IC50”, “6 to 29” for “15”, “method relative to misonidazole” for “method”; assay type: functional
Mus musculus [17] = assay: Drug level in NIH-III mouse assessed as maximum achievable dose at 10 ml/kg, iv; assay type: ADME; settings: in vivo
Summary of the method: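 Non-tumor-bearing female NIH-III mice (~20 g) received freshly prepared solutions i.v. at 10 mL/kg in 0.9% saline with 1% DMSO, or saline with 2 molar equivalents NaHCO3 for phosphate prodrugs. MAD was the maximum dose that dissolved in the injection volume.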

[18] = Tmax in tumor of NIH-III mouse xenografted with human HCT116 cells at 0.60 mmol/kg, iv administered as single dose by HPLC analysis; assay type: ADME, organism-based, Neoplasm; settings: 0.6 mmol/kg; summary of the method: as §5
[19] = Cmax in tumor of NIH-III mouse xenografted with human HCT116 cells at 0.60 mmol/kg, iv administered as single dose by HPLC analysis; assay type: ADME, organism-based, Neoplasm; set-up: dose 0.6 mmol/kg, route intravenous; settings: in vivo; summary of the method: as §6
Plasma [20] = assay: Cmax in plasma of NIH-III mouse xenografted with human HCT116 cells at 1.24 mmol/kg, iv administered as single dose by HPLC analysis; assay type: ADME, organism-based; set-up: dose 1.24 mmol/kg, route intravenous; settings: in vivo; summary of the method: as §6
[21] = Tmax in plasma of NIH-III mouse xenografted with human HCT116 cells at 1.24 mmol/kg, iv administered as single dose by HPLC analysis; assay type: ADME, organism-based; summary of the method: as §5
[22] = Toxicity in NIH-III mouse at 10 ml/kg, iv; settings: in vivo
Summary of the method: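 MTD was the highest dose without drug-related deaths, >15% body-weight loss or severe morbidity. MAD was the maximum dose soluble in the injection volume. Vehicle was 0.9% saline with 1% DMSO, or for phosphate prodrugs saline with 2 molar equivalents of NaHCO3.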

HCT-116 [23] = assay: as §3, with “with” for “with 15 Gy”, “9.8 mM” for “anoxic IC50”, “6 to 29” for “15”; assay type: functional
HCT-116 [24] = assay: as §1, with “9.8” for “0.03”, “method relative to misonidazole” for “method”; assay type: functional
[25] = Tmax in tumor of NIH-III mouse xenografted with human HCT116 cells at 1.24 mmol/kg, iv administered as single dose by HPLC analysis; assay type: ADME, organism-based, Neoplasm; settings: 0.93 mmol/kg, in the assay text read “0.93 mmol/kg” for “1.24 mmol/kg”; summary of the method: as §5
[26] = Electrophilicity of the compound in pH 7 phosphate buffer assessed as one-electron reduction potential
Summary of the method: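 The one-electron reduction potential was set by pulse radiolysis equilibria at pH 7.0 (2.5 mM phosphate), established within 20 µs against benzylviologen, methylviologen or triquat. ΔE came from equilibrium constants via the Nernst equation, at three concentration ratios and 22 ± 2 °C.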

HCT-116 [27] = assay: as §3, with “with” for “with 15 Gy”, “9.8 mM” for “anoxic IC50”, “6 to 29” for “15”, “method relative to misonidazole” for “method”; assay type: functional
[28] = Cmax in tumor of NIH-III mouse xenografted with human HCT116 cells at 1.24 mmol/kg, iv administered as single dose by HPLC analysis; assay type: ADME, organism-based, Neoplasm; set-up: dose 1.24 mmol/kg, route intravenous; settings: in vivo; summary of the method: as §6
HCT-116 [29] = assay: as §1, with “9.8” for “0.03”; assay type: functional
Mus musculus [30] = assay: Toxicity in NIH-III mouse xenografted with human HCT116 cells assessed as change in body weight with 12.5 Gy radiation at 0.93 mmol/kg, iv administered as single dose; settings: in vivo
HCT-116 [31] = assay: as §4, with “1.24” for “0.6”; assay type: functional
[32] = Cmax in tumor of NIH-III mouse xenografted with human HCT116 cells at 1.12 mmol/kg, iv administered as single dose by HPLC analysis; assay type: ADME, organism-based, Neoplasm; set-up: dose 1.12 mmol/kg, route intravenous; settings: in vivo; summary of the method: as §6
HCT-116 [33] = assay: as §3, with “with” for “with 15 Gy”, “0.4 mM” for “anoxic IC50”, “6 to 29” for “15”; assay type: functional
HCT-116 [34] = assay: as §4, with “1.12” for “0.6”; assay type: functional
[35] = Tmax in tumor of NIH-III mouse xenografted with human HCT116 cells at 1.12 mmol/kg, iv administered as single dose by HPLC analysis; assay type: ADME, organism-based, Neoplasm; summary of the method: as §5
Plasma [36] = assay: Cmax in plasma of NIH-III mouse xenografted with human HCT116 cells at 1.12 mmol/kg, iv administered as single dose by HPLC analysis; assay type: ADME, organism-based; set-up: dose 1.12 mmol/kg, route intravenous; settings: in vivo; summary of the method: as §6
HCT-116 [37] = assay: as §1, with “0.4” for “0.03”; assay type: functional
HCT-116 [38] = assay: as §1, with “0.4” for “0.03”, “method relative to misonidazole” for “method”; assay type: functional
[39] = Tmax in plasma of NIH-III mouse xenografted with human HCT116 cells at 1.12 mmol/kg, iv administered as single dose by HPLC analysis; assay type: ADME, organism-based; summary of the method: as §5
HCT-116 [40] = assay: as §3, with “with” for “with 15 Gy”, “0.4 mM” for “anoxic IC50”, “6 to 29” for “15”, “method relative to misonidazole” for “method”; assay type: functional

With `O=[N+]([O-])c1nccn1CS(=O)(=O)N1CCOCC1` the solubility [1] was 1.08 mM (≈ 0.298 mg/mL), the “Ratio IC50” value (HCT-116 [2]) was 11 and the Ratio (HCT-116 [3]) was 1.11. It also gave an IC50 (HCT-116 [4]) of 0.38 to 4.8 mM, a Ratio (HCT-116 [5]) of 3.8 and an IC50 (HCT-116 [6]) of 30 µM. For the same compound, the Ratio (HCT-116 [7]) was 2, the “fold change (FC)” value (HCT-116 [8]) was 0.87 and the Activity (HCT-116 [9]) was “Non-Toxic”. For the same compound, the “fold change (FC)” value (HCT-116 [10]) was 0.58.

Compound `O=[N+]([O-])c1nccn1CS(=O)(=O)NCCO` has a Ratio (HCT-116 [11]) of 2.4, an IC50 (HCT-116 [4]) of 0.38 to 4.8 mM and a Tmax [12] of 5 min. For the same compound, the Cmax (Plasma [13]) was 570 µM, the Ratio (HCT-116 [14]) was 1.8 and the Activity (HCT-116 [15]) was “Non-Toxic”. For the same compound, the “fold change (FC)” value (HCT-116 [16]) was 0.47, the Drug uptake (Mus musculus [17]) was 0.6 mmol/kg and the Tmax [18] was 10 min. For the same compound, the Cmax [19] was 94 µM.

In the case of `O=[N+]([O-])c1cncn1CCN1CCOCC1` [NIMORAZOLE], the Cmax (Plasma [20]) is reported as 1210 µM, the solubility [1] is reported as > 100 mM and the Tmax [21] is reported as 5 min. For the same compound, the “Ratio IC50” value (HCT-116 [2]) was 0.8, the MTD [22] was 1240 µmol/kg and the Ratio (HCT-116 [23]) was 44.9. For the same compound, the “fold change (FC)” value (HCT-116 [24]) was 1.27, the Tmax [25] was 10 min and the Ratio (HCT-116 [5]) was 37. For the same compound, the Activity [26] was -457 mV, the “fold change (FC)” value (HCT-116 [27]) was 7.28 and the Cmax [28] was 91 µM. The Activity (HCT-116 [15]) was “Non-Toxic”, the IC50 (HCT-116 [6]) was 9800 µM and the Ratio (HCT-116 [29]) was 1.8. For the same compound, the Activity (Mus musculus [30]) was “Non-Toxic” and the Ratio (HCT-116 [31]) was 4.

With `O=[N+]([O-])c1nccn1CCS(=O)(=O)NCCN1CCOCC1` the solubility [1] was > 163 mM, the “Ratio IC50” value (HCT-116 [2]) was 10 and the Cmax [32] was 410 µM. For the same compound, the Ratio (HCT-116 [33]) was 5, the IC50 (HCT-116 [4]) was 0.38 to 4.8 mM and the Ratio (HCT-116 [5]) was 6. It also gave a Ratio (HCT-116 [34]) of 2, a Tmax [35] of 10 min and a Cmax (Plasma [36]) of 1040 µM. The Ratio (HCT-116 [37]) was 1.357, the Activity (HCT-116 [15]) was “Non-Toxic” and the Drug uptake (Mus musculus [17]) was 1.12 mmol/kg. For the same compound, the IC50 (HCT-116 [6]) was 400 µM, the “fold change (FC)” value (HCT-116 [38]) was 0.92 and the Tmax [39] was 5 min. For the same compound, the “fold change (FC)” value (HCT-116 [40]) was 0.57.

Source: ChEMBL document CHEMBL4033777, “Next-Generation Hypoxic Cell Radiosensitizers: Nitroimidazole Alkylsulfonamides” (J Med Chem, 2018)
